Test results taken from ChEMBL document CHEMBL1177741, “Cardiac glycosides from Antiaris toxicaria with potent cardiotonic activity” (J Nat Prod, 2010).

How the values were obtained:
[1] = Cardiotonic activity in guinea pig right ventricular muscles assessed as minimum positive inotropic effective concentration causing myocardial contraction; assay type: functional, Cavia porcellus, Muscle tissue
Method in brief: (§1)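 Guinea pig left atrial or right ventricular strips were perfused with Tyrode's solution, held at 1 g tension and paced at 2 Hz (2 ms, twice threshold). After about 60 min stabilisation, drug was added cumulatively. PIECmin was recorded as the lowest concentration that increased myocardial contraction.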

[2] = Cardiotonic activity in guinea pig left atrial muscles assessed as maximum positive inotropic effective concentration causing myocardial contraction relative to basal level; assay type: functional, Cavia porcellus, Muscle tissue
Method in brief: (§2)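 Isolated left atrial or right ventricular strips from adult guinea pigs (300–500 g; pentobarbital 25 mg/kg i.p.; heart retrogradely perfused with Tyrode's, pH not stated). Tissue held at 1 g tension, paced at 2 Hz (2 ms pulses, twice threshold), stabilised about 60 min, then given cumulative drug additions. Maximal inotropic effect taken at the concentration just before arrhythmia onset.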

[3] = Cardiotonic activity in guinea pig left atrial muscles assessed as minimum positive inotropic effective concentration causing myocardial contraction; assay type: functional, Cavia porcellus, Muscle tissue; method in brief: as §1
[4] = Cardiotonic activity in guinea pig right ventricular muscles assessed as maximum positive inotropic effective concentration causing myocardial contraction relative to basal level; assay type: functional, Cavia porcellus, Muscle tissue; method in brief: as §2
[5] = Safety index, ratio of arrhythmogenic concentration to minimum positive inotropic effective concentration causing myocardial contraction in guinea pig right ventricular muscles; assay type: toxicity, tissue-based, Cavia porcellus, Muscle tissue; conditions: isolated right ventricular muscles
Method in brief: (§3)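 Paced guinea pig left atrial or right ventricular strips (1 g tension, 2 Hz) received cumulative drug addition. The lowest concentration raising contraction (PIECmin) and the concentration inducing arrhythmia were both recorded. Safety index was calculated as the ratio of the arrhythmogenic concentration to PIECmin.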

[6] = Safety index, ratio of arrhythmogenic concentration to minimum positive inotropic effective concentration causing myocardial contraction in guinea pig left atrial muscles; assay type: toxicity, tissue-based, Cavia porcellus, Muscle tissue; conditions: for selectivity ratio: isolated left atrial muscles; method in brief: as §3

Compound | Activity [1] [µM] | Activity [2] [%] | Activity [3] [µM] | Activity [4] [%] | selectivity ratio [5] | selectivity ratio [6] | Ratio [6]
C[C@H]1O[C@H](O[C@H]2CC[C@]3(C=O)[C@H]4C[C@@H](O)[C@]5(C)[C@@H](C6=CC(=O)OC6)CC[C@]5(O)[C@@H]4CC[C@]3(O)C2)[C@H](O)[C@H](O)[C@H]1O | 2 | 220 | 0.5 | 200 | 15 | 10 | 
C[C@H]1O[C@H](O[C@H]2CC[C@]3(C=O)[C@H]4C[C@@H](O)[C@]5(C)[C@@H](C6=CC(=O)OC6)CC[C@]5(O)[C@@H]4CC[C@]3(O)C2)[C@H](O)[C@H](O)[C@@H]1O [ANTIALLOSIDE] |  | 350 | 0.25 |  |  | 80 | 
C[C@]12CC[C@H]3[C@@H](CC[C@]4(O)C[C@@H](O)CC[C@]34CO)[C@@]1(O)CC[C@@H]2C1=CC(=O)OC1 [STROPHANTHIDOL] | 0.3 | 205 | 1.25 | 408 | 65 | 6.3 | 
C[C@@H]1O[C@@H](O[C@H]2CC[C@@]3(CO)[C@H](CC[C@@H]4[C@@H]3CC[C@]3(C)[C@@H](C5=CC(=O)OC5)CC[C@]43O)C2)[C@H](O)[C@H](O)[C@H]1O[C@@H]1O[C@H](CO)[C@@H](O)[C@H](O)[C@H]1O [ANTIAROSIDE B] | 0.075 | 373 | 0.38 | 382 | 100 | 5 | 
C[C@H]1O[C@@H](O[C@H]2CC[C@]3(C)[C@H]4CC[C@]5(C)[C@@H](C6=CC(=O)OC6)CC[C@]5(O)[C@@H]4CC[C@]3(O)C2)[C@H](O)[C@H](O)[C@H]1O [ANTIAROSIDE A] | 0.083 | 158 | 0.1 | 150 | 2 | 4.3 | 
C[C@@H]1O[C@H](O[C@H]2CC[C@]3(CO)[C@H]4CC[C@]5(C)[C@@H](C6=CC(=O)OC6)CC[C@]5(O)[C@@H]4CC[C@]3(O)C2)[C@H](O)[C@H](O)[C@H]1O [CONVALLATOXOL] | 0.25 | 138 | 0.1 | 625 | 20 | 5 | 
C[C@H]1O[C@H](O[C@H]2CC[C@]3(C(=O)O)[C@H]4C[C@@H](O)[C@]5(C)[C@@H](C6=CC(=O)OC6)CC[C@]5(O)[C@@H]4CC[C@]3(O)C2)[C@H](O)[C@H](O)[C@H]1O [ANTIAROSIDE H] | 8.33 | 144 | 7.5 | 260 | 9.7 | 7.5 | 
CO[C@H]1[C@@H](O[C@H]2CC[C@]3(C=O)[C@H]4CC[C@]5(C)[C@@H](C6=CC(=O)OC6)CC[C@]5(O)[C@@H]4CC[C@]3(O)C2)O[C@H](C)[C@@H](O)[C@H]1O (stereo in doubt; 18) [STROPHATHOJAVOSIDE] | 1 | 567 | 0.25 | 200 | 5 |  | 10
C[C@]12CC[C@H](O)C[C@@]1(O)CC[C@@H]1[C@@H]2CC[C@]2(C)[C@@H]([C@]3(O)COC(=O)C3)CC[C@]12O [ANTIAROTOXININ A] |  | 367 | 0.1 |  |  | 1000 | 
C[C@H]1O[C@H](O[C@H]2CC[C@]3(C=O)[C@H]4CC[C@]5(C)[C@@H](C6=CC(=O)OC6)CC[C@]5(O)[C@@H]4CC[C@]3(O)C2)[C@H](O)[C@H](O[C@@H]2O[C@H](CO)[C@@H](O)[C@H](O)[C@H]2O)[C@@H]1O [GLUCOSTROPHALLOSIDE] | 1 | 489 | 0.25 | 350 | 10 | 10 | 
C[C@@H]1O[C@H](O[C@H]2CC[C@]3(C)[C@H]4CC[C@]5(C)[C@@H](C6=CC(=O)OC6)CC[C@]5(O)[C@@H]4CC[C@]3(O)C2)[C@H](O)[C@H](O)[C@H]1O [PERIPLORHAMNOSIDE] | 0.25 | 381 | 0.05 | 355 | 8.8 | 11 | 
C[C@@H]1O[C@H](O[C@H]2CC[C@]3(C(=O)O)[C@H]4C[C@@H](O)[C@]5(C)[C@@H](C6=CC(=O)OC6)CC[C@]5(O)[C@@H]4CC[C@]3(O)C2)[C@H](O)[C@H](O)[C@H]1O [ANTIAROSIDE G] | 3.67 | 419 | 3.75 | 221 | 20.7 | 13 | 
C[C@]12CC[C@H]3[C@@H](CC[C@]4(O)C[C@@H](O)CC[C@]34C=O)[C@@]1(O)CC[C@@H]2C1=CC(=O)OC1 [STROPHANTHIDIN] | 4.8 | 165 | 1 | 240 | 8.7 | 9 | 
C[C@@H]1O[C@@H](O[C@H]2CC[C@]3(C=O)[C@H]4CC[C@]5(C)[C@@H](C6=CC(=O)OC6)CC[C@]5(O)[C@@H]4CC[C@]3(O)C2)[C@H](O)[C@H](O)[C@H]1O[C@@H]1O[C@H](CO)[C@@H](O)[C@H](O)[C@H]1O [CONVALLOSIDE] | 1 | 443 | 0.25 | 292 | 9 | 20 | 
C[C@@H]1O[C@H](O[C@H]2CC[C@@]3(C(=O)O)[C@H](CC[C@@H]4[C@@H]3CC[C@]3(C)[C@@H](C5=CC(=O)OC5)CC[C@]43O)C2)[C@H](O)[C@H](O)[C@H]1O [ANTIAROSIDE E] | 1.33 | 264 | 0.42 | 230 | 7.7 | 10 | 
C[C@@H]1O[C@H](O[C@@H]2CC[C@]3(C=O)[C@H]4CC[C@]5(C)[C@@H](C6=CC(=O)OC6)CC[C@]5(O)[C@@H]4CC[C@]3(O)C2)[C@H](O)[C@H](O)[C@H]1O [ANTIAROSIDE C] | 4 | 208 | 2.75 | 229 | 9.7 | 15 | 
C[C@@H]1O[C@@H](O[C@H]2C[C@@H](O)[C@]3(CO)[C@H]4[C@H](O)C[C@]5(C)[C@@H](C6=CC(=O)OC6)CC[C@]5(O)[C@@H]4CC[C@]3(O)C2)[C@H](O)[C@H](O)[C@H]1O [OUABAIN] | 0.05 | 775 | 0.05 | 249 | 20 | 20 | 
C[C@@H]1O[C@H](O[C@H]2CC[C@@]3(C(=O)O[C@@H]4O[C@H](CO)[C@@H](O)[C@H](O)[C@H]4O)[C@H](CC[C@@H]4[C@@H]3CC[C@]3(C)[C@@H](C5=CC(=O)OC5)CC[C@]43O)C2)[C@H](O)[C@H](O)[C@H]1O [ANTIAROSIDE F] | 3.17 | 140 | 1.42 | 618 | 5.8 | 6 | 
CO[C@H]1[C@@H](O[C@H]2CC[C@]3(C=O)[C@H]4C[C@@H](O)[C@]5(C)[C@@H](C6=CC(=O)OC6)CC[C@]5(O)[C@@H]4CC[C@]3(O)C2)O[C@H](C)[C@@H](O)[C@@H]1O [TOXICARIOSIDE B] |  | 163 | 0.1 |  |  | 10 | 
C[C@@H]1O[C@H](O[C@H]2CC[C@]3(C=O)[C@H]4C[C@@H](O)[C@]5(C)[C@@H](C6=CC(=O)OC6)CC[C@]5(O)[C@@H]4CC[C@]3(O)C2)[C@H](O)[C@H](O)[C@H]1O | 2 | 243 | 1 | 250 | 15 | 10 | 
C[C@@H]1O[C@@H](O[C@H]2CC[C@]3(C=O)[C@H]4CC[C@]5(C)[C@@H](C6=CC(=O)OC6)CC[C@]5(O)[C@@H]4CC[C@]3(O)C2)[C@H](O)[C@H](O)[C@H]1O [CONVALLATOXIN] | 0.125 | 467 | 0.1 | 300 | 8 | 10 | 
C[C@H]1O[C@@H](O[C@H]2CC[C@]3(C=O)[C@H]4CC[C@]5(C)[C@@H](C6=CC(=O)OC6)CC[C@]5(O)[C@@H]4CC[C@]3(O)C2)[C@H](O)[C@H](O)[C@H]1O [DESGLUCOCHEIROTOXIN] | 0.5 | 300 | 0.05 | 300 | 10 | 50 | 
C[C@]12[C@H](O)C[C@H]3[C@@H](CC[C@]4(O)CCCC[C@]34C=O)[C@@]1(O)CC[C@@H]2C1=CC(=O)OC1 [ANTIARIGENIN] |  | 121 | 0.05 |  |  | 20 | 
